Data set [1] has as its target T1, Oxysterols receptor LXR-beta (Homo sapiens) (UniProt P55055).
T1 sequence (whole entry): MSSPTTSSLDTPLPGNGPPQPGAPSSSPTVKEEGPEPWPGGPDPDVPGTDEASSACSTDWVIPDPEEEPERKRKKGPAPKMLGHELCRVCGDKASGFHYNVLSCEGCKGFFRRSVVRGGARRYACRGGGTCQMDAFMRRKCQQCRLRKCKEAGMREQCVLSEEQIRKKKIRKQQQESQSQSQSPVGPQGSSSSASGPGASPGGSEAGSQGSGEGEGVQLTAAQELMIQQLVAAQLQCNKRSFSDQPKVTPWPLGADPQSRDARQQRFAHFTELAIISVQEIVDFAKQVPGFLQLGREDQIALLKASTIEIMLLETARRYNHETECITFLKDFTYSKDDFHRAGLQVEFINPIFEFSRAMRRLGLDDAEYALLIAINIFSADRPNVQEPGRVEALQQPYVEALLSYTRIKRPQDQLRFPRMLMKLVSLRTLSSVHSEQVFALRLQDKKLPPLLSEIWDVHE
Kind of data set: Agonist activity at human LXR-beta expressed in African green monkey CV1 cells measured after 18 to 20 hrs by luciferase reporter gene assay relative to pan agonist 1-(2,4-difluorobenzyl)-2-oxo-6-(4-phenoxyphenyl)-4-(trifluoromethyl)-1,2-dihydropyridine-3-carbonitrile. In kind it is cell-based. The note with it: CV-1. Background: Reporter assays use an easily measured gene product as a stand-in for the process of interest.

For data set [2], the target named is T2, Oxysterols receptor LXR-alpha (Homo sapiens, UniProt Q13133).
T2 sequence (Q13133 whole entry): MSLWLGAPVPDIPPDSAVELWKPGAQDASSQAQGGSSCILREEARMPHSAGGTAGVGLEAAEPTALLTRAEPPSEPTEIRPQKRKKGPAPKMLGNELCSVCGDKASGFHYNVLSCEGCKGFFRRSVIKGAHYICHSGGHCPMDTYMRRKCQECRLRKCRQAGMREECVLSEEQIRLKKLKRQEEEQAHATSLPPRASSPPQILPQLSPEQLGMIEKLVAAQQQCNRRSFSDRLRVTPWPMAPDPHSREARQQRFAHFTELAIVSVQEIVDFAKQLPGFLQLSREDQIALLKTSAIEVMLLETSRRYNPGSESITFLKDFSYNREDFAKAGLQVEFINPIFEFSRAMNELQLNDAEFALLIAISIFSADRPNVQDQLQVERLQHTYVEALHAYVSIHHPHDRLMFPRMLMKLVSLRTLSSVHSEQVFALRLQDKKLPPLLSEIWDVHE
Kind of data set: Agonist activity at human LXR-alpha expressed in African green monkey CV1 cells measured after 18 to 20 hrs by luciferase reporter gene assay relative to pan agonist 1-(2,4-difluorobenzyl)-2-oxo-6-(4-phenoxyphenyl)-4-(trifluoromethyl)-1,2-dihydropyridine-3-carbonitrile. In kind it is cell-based. The note with it: CV-1, human; read-out: Efficacy.

The target of data set [3] is T1, Oxysterols receptor LXR-beta (Homo sapiens). The data set can be described thus: Agonist activity at LXR-beta in human HeLa cells assessed as induction of ABCA1 by beta-galactosidase/luciferase reporter gene assay relative to control. In kind it is cell-based. The method in brief: (§1)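 HeLa cells carrying endogenous LXRα and LXRβ receptors, transfected with an ABCA1 LXREx3 reporter construct; agonist-driven reporter induction measured.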

Data set [4] shares this target. Kind of data set: Agonist activity at LXR-beta in human whole blood assessed as ABCA1 gene induction by measuring ABCA1 mRNA level after 4 hrs by SYBR-Green dye-based Q-PCR analysis relative to pan agonist 2-(4-(5-(5-cyano-1-(2,4-difluorobenzyl)-6-oxo-4-(trifluoromethyl)-1,6-dihydropyridin-2-yl)thiophen-2-yl)-3-methylphenyl)acetic acid. In kind it is tissue-based.

Data set [5] has as its target T3, Nuclear receptor subfamily 1 group I member 2 (Homo sapiens, UniProt O75469).
T3 sequence (O75469 whole entry): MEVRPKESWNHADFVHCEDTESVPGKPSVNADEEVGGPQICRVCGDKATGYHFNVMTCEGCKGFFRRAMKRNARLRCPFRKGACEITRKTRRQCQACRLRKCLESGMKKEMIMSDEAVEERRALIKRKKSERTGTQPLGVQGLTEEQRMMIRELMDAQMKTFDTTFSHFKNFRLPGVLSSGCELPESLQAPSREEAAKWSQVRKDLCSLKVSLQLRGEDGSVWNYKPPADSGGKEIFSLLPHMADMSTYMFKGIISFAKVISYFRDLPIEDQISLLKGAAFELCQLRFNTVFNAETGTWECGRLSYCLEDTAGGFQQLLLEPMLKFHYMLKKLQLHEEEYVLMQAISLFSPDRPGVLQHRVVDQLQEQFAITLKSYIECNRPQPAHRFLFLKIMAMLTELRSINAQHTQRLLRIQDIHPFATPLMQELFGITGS
Kind of data set: Agonist activity at human PXR expressed in human HepG2 cells assessed as induction of CYP3A4 measured after 24 hrs by AlamarBlue dye-based luciferase reporter gene assay. In kind it is cell-based.

The target of data set [6] is Alpha-1-acid glycoprotein 1 (Homo sapiens, UniProt P02763). The data set can be described thus: Binding affinity to human alpha-1-AGP at 1 uM measured after 4 hrs by equilibrium dialysis method relative to control. In kind it is ADME. The note with it: isolated protein, 4 h, 1 µM. A general note: In equilibrium dialysis free small molecules cross a membrane that holds back macromolecules.
Chain of Alpha-1-acid glycoprotein 1 (P02763 whole entry): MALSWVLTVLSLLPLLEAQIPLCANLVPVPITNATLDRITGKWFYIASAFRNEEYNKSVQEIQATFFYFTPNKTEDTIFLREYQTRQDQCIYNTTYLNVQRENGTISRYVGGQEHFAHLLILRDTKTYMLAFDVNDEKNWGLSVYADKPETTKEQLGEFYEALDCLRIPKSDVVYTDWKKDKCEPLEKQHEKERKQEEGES

Data set [7] concerns the target Albumin (Homo sapiens, UniProt P02768). The data set can be described thus: Binding affinity to human serum albumin at 1 uM measured after 4 hrs by equilibrium dialysis method relative to control. In kind it is ADME. The note with it: isolated protein, 4 h, 1 µM.
Data set [8] concerns the target T3, Nuclear receptor subfamily 1 group I member 2. The data set can be described thus: Agonist activity at human PXR expressed in human HepG2 cells assessed as induction of CYP3A4 measured after 24 hrs by AlamarBlue dye-based luciferase reporter gene assay relative to control. In kind it is cell-based. The note with it: hepg2, 24 h. (In general: Resazurin is reduced to fluorescent resorufin, in cell work by metabolically active cells.)

Data set [9] is described as follows: Apparent elimination half life in iv dosed cynomolgus monkey. In kind it is ADME, organism-based, Macaca fascicularis. As to conditions: in vivo.
Data set [10] in a line: Agonist activity at LXR-beta in cynomolgus monkey whole blood assessed as ABCA1 gene induction by measuring ABCA1 mRNA level after 4 hrs by SYBR-Green dye-based Q-PCR analysis. In kind it is tissue-based. As to conditions: Macaca fascicularis.
For data set [11], the species on record is Macaca fascicularis. Kind of data set: Agonist activity at LXR-beta in cynomolgus monkey whole blood assessed as ABCA1 gene induction by measuring ABCA1 mRNA level after 4 hrs by SYBR-Green dye-based Q-PCR analysis relative to control. In kind it is tissue-based.
Data set [12] concerns Cynomolgus monkey. Kind of data set: In vivo agonist activity at LXR-beta in cynomolgus monkey assessed as ABCG1 gene induction by measuring total RNA level at 1 mg/kg, po qd administered via gavage for 14 days measured after 5 to 6 hrs of last-dose relative to control. In kind it is functional, Macaca fascicularis. Put shortly:
(§2)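 Cynomolgus monkeys dosed daily for 14 days. ABCG1 mRNA induction measured in blood cells on day 14 and expressed as fold change. Plasma drug concentration taken about 5 h post-dose. Plasma triglycerides also measured against baseline, with significance by ANOVA.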

Data set [13] has as its system Cynomolgus monkey. Kind of data set: In vivo agonist activity at LXR-beta in cynomolgus monkey assessed as ABCG1 gene induction by measuring total RNA level at 3 mg/kg, po qd administered via gavage for 14 days measured after 5 to 6 hrs of last-dose relative to control. In kind it is functional, Macaca fascicularis. The method in brief: as §2
Data set [14] can be described thus: Plasma concentration in cynomolgus monkey at 1 mg/kg, po qd administered via gavage for 14 days measured after 5 hrs of last-dose by LC/MS/MS analysis. In kind it is ADME, organism-based, Macaca fascicularis. The method in brief: (§3)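 Cynomolgus monkeys dosed daily for 14 days. On day 14, plasma drug concentration was taken 5 h post-dose. Plasma triglycerides were expressed as % elevation over baseline, with significance tested by ANOVA (p < 0.05).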

The nature of data set [15]: Plasma concentration in cynomolgus monkey at 3 mg/kg, po qd administered via gavage for 14 days measured after 5 hrs of last-dose by LC/MS/MS analysis. In kind it is ADME, organism-based, Macaca fascicularis. Put shortly:
as §3

The nature of data set [16]: Effect on plasma triglyceride level in cynomolgus monkey at 1 mg/kg, po qd administered via gavage for 14 days measured after 24 hrs of last-dose relative to base line. In kind it is ADME, organism-based, Macaca fascicularis. The note with it: in vivo. Put shortly:
as §3

The nature of data set [17]: Effect on plasma triglyceride level in cynomolgus monkey at 3 mg/kg, po qd administered via gavage for 14 days measured after 24 hrs of last-dose relative to base line. In kind it is ADME, organism-based, Macaca fascicularis. As to conditions: in vivo. The method in brief: as §3
Data set [18] addresses T4, Oxysterols receptor LXR-beta (Homo sapiens, UniProt P55055).
T4 sequence (P55055 whole entry): T1 sequence (whole entry)
Kind of data set: Agonist activity at human LXR-beta expressed in African green monkey CV1 cells measured after 18 to 20 hrs by luciferase reporter gene assay. In kind it is cell-based, CV-1.

For data set [19], the target named is Retinoic acid receptor RXR-alpha/oxysterols receptor LXR-beta (Homo sapiens, UniProt P55055). Kind of data set: Displacement of [3H]-24,25-epoxycholesterol from human LXRbeta/RXRalpha expressed in baculovirus infected Sf9 cells by scintillation proximity analysis. The method in brief:
(§4)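 Binding affinity measured using full-length LXRα–RXRα and LXRβ–RXRα heterodimers.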

Data set [20] deals with Retinoic acid receptor RXR-alpha/oxysterols receptor LXR-alpha (Homo sapiens, UniProt Q13133). The data set can be described thus: Displacement of [3H]-24,25-epoxycholesterol from human LXRalpha/RXRalpha expressed in baculovirus infected Sf9 cells by scintillation proximity analysis. The method in brief:
as §4

The target in data set [21] is T4, Oxysterols receptor LXR-beta. Kind of data set: Agonist activity at LXR-beta in human HeLa cells assessed as induction of ABCA1 by beta-galactosidase/luciferase reporter gene assay. In kind it is cell-based. The method in brief: as §1
The target in data set [22] is T2, Oxysterols receptor LXR-alpha. Kind of data set: Agonist activity at human LXR-alpha expressed in African green monkey CV1 cells measured after 18 to 20 hrs by luciferase reporter gene assay. In kind it is cell-based, CV-1.
In data set [23] the target is T4, Oxysterols receptor LXR-beta. The data set can be described thus: Agonist activity at LXR-beta in human whole blood assessed as ABCA1 gene induction by measuring ABCA1 mRNA level after 4 hrs by SYBR-Green dye-based Q-PCR analysis. In kind it is tissue-based.
The nature of data set [24]: Half life in cynomolgus monkey at 0.25 mg/kg, iv administered as 10 mins infusion by LC/MS/MS analysis. In kind it is ADME, organism-based, Macaca fascicularis. As to conditions: in vivo. The method in brief: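 Cynomolgus monkey intravenous PK, with n = 2 animals at the 0.25 mg/kg dose. Plasma clearance (mL/min/kg) and terminal t1/2 (h) derived from the plasma concentration–time profile.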

Chain of Albumin (P02768 whole entry): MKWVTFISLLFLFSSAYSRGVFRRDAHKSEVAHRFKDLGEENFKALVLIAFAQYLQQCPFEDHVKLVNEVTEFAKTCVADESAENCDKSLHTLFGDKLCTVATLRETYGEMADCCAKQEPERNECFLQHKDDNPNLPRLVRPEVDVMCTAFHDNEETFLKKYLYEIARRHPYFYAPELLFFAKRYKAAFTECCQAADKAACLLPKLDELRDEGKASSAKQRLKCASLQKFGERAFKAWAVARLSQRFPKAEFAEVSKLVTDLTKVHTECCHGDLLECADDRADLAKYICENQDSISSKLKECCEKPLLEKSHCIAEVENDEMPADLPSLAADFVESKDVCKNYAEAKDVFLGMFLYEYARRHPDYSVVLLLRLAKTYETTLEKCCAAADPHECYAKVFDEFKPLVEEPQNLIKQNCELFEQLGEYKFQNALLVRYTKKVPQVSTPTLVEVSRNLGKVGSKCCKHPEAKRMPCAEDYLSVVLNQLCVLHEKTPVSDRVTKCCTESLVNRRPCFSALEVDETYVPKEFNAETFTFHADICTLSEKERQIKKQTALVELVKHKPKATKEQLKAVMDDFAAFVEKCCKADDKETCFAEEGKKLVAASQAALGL
Chain of Retinoic acid receptor RXR-alpha/oxysterols receptor LXR-beta (P19793 whole entry, one chain of several): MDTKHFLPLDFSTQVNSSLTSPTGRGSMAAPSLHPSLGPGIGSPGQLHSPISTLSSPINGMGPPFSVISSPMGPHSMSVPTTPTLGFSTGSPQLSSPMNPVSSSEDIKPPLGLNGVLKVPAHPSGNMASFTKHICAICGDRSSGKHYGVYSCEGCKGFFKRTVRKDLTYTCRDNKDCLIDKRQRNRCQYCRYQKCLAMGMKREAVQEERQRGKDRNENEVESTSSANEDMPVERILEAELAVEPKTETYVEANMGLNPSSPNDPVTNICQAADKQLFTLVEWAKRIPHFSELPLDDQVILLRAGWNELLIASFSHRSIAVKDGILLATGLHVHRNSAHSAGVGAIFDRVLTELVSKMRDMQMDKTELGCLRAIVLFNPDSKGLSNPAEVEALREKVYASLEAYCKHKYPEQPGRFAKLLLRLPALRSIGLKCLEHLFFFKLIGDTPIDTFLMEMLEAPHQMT
Chain of Retinoic acid receptor RXR-alpha/oxysterols receptor LXR-alpha (P19793 whole entry, one chain of several): as above

As for `CC(C)(O)c1cn(-c2ccc(-c3cc(F)c(CO)c(S(C)(=O)=O)c3)cc2)c(C(C)(C)c2cccc(F)c2Cl)n1`, the Efficacy in [1] is 68%; in data set [3], 16%; in data set [4], 34%; in [11], 29%. In addition, the Emax in [2] worked out at 12%. Further, the EC50 came out at 3000 nM in [5] and 52 nM in [10]. Further, the values for the PB in [6] and in [7] were 87.6% and 94.4%, respectively. Besides, the Activity was found to be 85% in [8], 2% in [16] and 58% in data set [17]. Moreover, in [9], the betat1/2(app) lay in the range of 10 to 12 h. Also, the figures for the “fold change (FC)” value in [12] and in data set [13] were 4 and 10, respectively. The concentration at 5 h in data set [14] is 85 nM; in data set [15], 310 nM.

Turning to `CC(C)(O)c1cn(-c2ccc(-c3ccc(CO)c(S(C)(=O)=O)c3)cc2)c(Cc2ccccc2Cl)n1`, the Efficacy turned out to be 50% in data set [1], 54% in data set [3] and 72% in data set [4]. Also, the EC50 in [18] stood at 60 nM; in data set [21] it was 9 nM; in data set [22], 100 nM; in data set [23] it was 300 nM. The inhibitory constant (Ki) in data set [19] stood at 5 nM; in data set [20], 31 nM. The Emax in data set [2] is 39%. Moreover, the t1/2 in data set [24] came out at 48 min.

Broadly, the EC50 is the midpoint of the concentration-response curve. By Ki is commonly meant the equilibrium dissociation constant of an inhibitor or competing ligand from its target.

The values above are taken from ChEMBL document CHEMBL3867488 (ACS Med Chem Lett, 2016).
